The nature of data set [1]: Drug level treated with 9-[4-(1,2-Diphenyl-but-1-enyl)-phenylcarbamoyl]-nonanoic acid 3-{2-acetoxy-5-[((S)-1,2,3-trimethoxy-10-methylsulfanyl-9-oxo-5,6,7,9-tetrahydro-benzo[a]heptalen-7-ylcarbamoyl)-methylcarbamoyloxymethyl]-phenyl}-propyl ester assessed as porcine pancreas lipase type 2-mediated compound formation in presence of pH 7 phosphate buffer by reversed-phase HPLC. The format is ADME, Sus scrofa. The note with it: pig. The essentials:
(§1)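 Analytical-scale incubation was run overnight in 15:85 DMSO/phosphate buffer (20 mM, pH 7) with 1% n-BuOH and porcine pancreatic lipase. Starting-material hydrolysis and released products were quantified by reversed-phase HPLC.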

Data set [2] is described as follows: Drug level treated with 4-{3-[4-(1,2-Diphenyl-but-1-enyl)-phenylcarbamoyl]-propyldisulfanyl}-butyric acid 3-{2-acetoxy-5-[((S)-1,2,3-trimethoxy-10-methylsulfanyl-9-oxo-5,6,7,9-tetrahydro-benzo[a]heptalen-7-ylcarbamoyl)-methylcarbamoyloxymethyl]-phenyl}-propyl ester assessed as Celite-supported formulation of Pseudomonas cepacia lipase PS-mediated compound formation in presence of pH 7 phosphate buffer by reversed-phase HPLC. The format is ADME.

Data set [3] relates to HeLa. As to the kind of experiment: Antiproliferative activity against human HeLa cells assessed as reduction in cell number incubated for 72 hrs. Type of data set: functional.
In data set [4] the test system is HepG2. The data set is described as follows: Antiproliferative activity against human HepG2 cells assessed as reduction in cell number incubated for 72 hrs. Type of data set: functional. The note with it: HepG2, 72 h.
Data set [5] can be described thus: Stability assessed as Celite-supported formulation of Pseudomonas cepacia lipase PS-mediated drug hydrolysis in presence of pH 7 phosphate buffer by reversed-phase HPLC. The format is ADME. To be noted: read-out: Drug degradation.
Data set [6] is described as follows: Drug metabolism assessed as Celite-supported formulation of Pseudomonas cepacia lipase PS-mediated 2-Amino-N-((S)-1,2,3-trimethoxy-10-methylsulfanyl-9-oxo-5,6,7,9-tetrahydro-benzo[a]heptalen-7-yl)-acetamide trifluoroacetic acid formation in presence of pH 7 phosphate buffer by reversed-phase HPLC. Type of data set: ADME.
Data set [7] is described as follows: Drug metabolism assessed as Celite-supported formulation of Pseudomonas cepacia lipase PS-mediated 4-((4-(4-(1,2-diphenylbut-1-enyl)phenylamino)-4-oxobutyl)disulfanyl)butanoic acid formation in presence of pH 7 phosphate buffer by reversed-phase HPLC. Type of data set: ADME.
A short description of data set [8]: Self-assembling property assessed as hydrodynamic diameter by dynamic light scattering method. Type of data set: physicochemical.
Data set [9] can be described thus: Self-assembling property assessed as zeta potential by dynamic light scattering method. The format is physicochemical.
Data set [10] in a line: Self-assembling property assessed as polydispersity index by dynamic light scattering method. The format is physicochemical.
Data set [11] in a line: Colloidal stability of the compound in nanoparticle form at 0.5 mg/mL at acidic pH conditions. The format is physicochemical. The essentials:
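Zeta potential was measured against pH at 0.5 mg/mL nanoparticle concentration and fixed ionic strength (1 mM KCl). pH was adjusted across 2–12 with 0.1 M NaOH or HCl. Hydrodynamic diameter was also followed over the same range.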

A short description of data set [12]: Colloidal stability of the compound in nanoparticle form in Ph 7 PBS at 0.5 mg/mL in presence of 10 to 100 mM KCl. Type of data set: physicochemical. To be noted: buffer. In short, it runs like this: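 Nanoparticles were held at 0.5 mg/mL in PBS buffered to pH 7.4, with KCl at 0, 10, 25, 50 and 100 mM. Zeta potential and hydrodynamic diameter were recorded at each ionic strength.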

In data set [13] the test system is MCF7. As to the kind of experiment: Antiproliferative activity against human MCF7 cells assessed as reduction in cell number incubated for 72 hrs. Type of data set: functional. To be noted: MCF7, 72 h.
Data set [14] is described as follows: Stability assessed as porcine pancreas lipase type 2-mediated drug hydrolysis in presence of pH 7 phosphate buffer by reversed-phase HPLC. Type of data set: ADME, Sus scrofa. To be noted: pig, porcine pancreas lipase type 2, pH 7; read-out: Drug degradation. The essentials:
as §1

The nature of data set [15]: Drug metabolism assessed as porcine pancreas lipase type 2-mediated 10-(4-(1,2-diphenylbut-1-enyl)phenylamino)-10-oxodecanoic acid formation in presence of pH 7 phosphate buffer by reversed-phase HPLC. The format is ADME, Sus scrofa. The note with it: pig. In short, it runs like this: as §1

Six compounds from ChEMBL document CHEMBL4339225, “Self-assembling Releasable Thiocolchicine-Diphenylbutenylaniline Conjugates” (ACS Med Chem Lett, 2019) can be followed below.

The term GI50 denotes the concentration giving 50% growth inhibition.

Molecules are shown by their SMILES.

On to `COc1cc2c(c(OC)c1OC)-c1ccc(SC)c(=O)cc1[C@@H](NC(=O)CN)CC2`, for which the Drug uptake result in data set [1] and in data set [2] was “Active” in each case.
Turning to `CC/C(=C(\c1ccccc1)c1ccc(N)cc1)c1ccccc1`, the Drug uptake entry in data set [1] and in data set [2] was “Active” throughout. The GI50 in data set [3] was more than 30 µM; in data set [4], 28.2 µM.
On to `CC/C(=C(\c1ccccc1)c1ccc(NC(=O)CCCSSCCCC(=O)OCCCc2cc(COC(=O)NCC(=O)N[C@H]3CCc4cc(OC)c(OC)c(OC)c4-c4ccc(SC)c(=O)cc43)ccc2OC(C)=O)cc1)c1ccccc1`, for which the metabolised in data set [5] was found to be 88%. Further, the Drug metabolism entry in data set [6] and in [7] was “Metabolite_Detected” each time. For the same compound, the Activity in data set [8] is on record as 344 nm; in data set [9] it was -46.47 mV. Moreover, in data set [10], the Activity_index came to 0.147. Further, the Stability result in data set [11] is reported as “Unstable”; in [12], “Stable”. The figures for the GI50 in data set [3], in data set [4] and in data set [13] were 2.8 µM, more than 30 µM and 0.71 µM, respectively.
For `CC/C(=C(\c1ccccc1)c1ccc(NC(=O)CCCCCCCCC(=O)OCCCc2cc(COC(=O)NCC(=O)N[C@H]3CCc4cc(OC)c(OC)c(OC)c4-c4ccc(SC)c(=O)cc43)ccc2OC(C)=O)cc1)c1ccccc1`, the metabolised in [14] amounted to 85%. For the same compound, in data set [15], the Drug metabolism result is reported as “Metabolite_Detected”. Besides, the values for the Activity in data set [8] and in data set [9] were 412.9 nm and -33.51 mV, respectively. In data set [10], the Activity_index is reported as 0.17. In addition, the Stability result is “Unstable” in data set [11] and “Stable” in data set [12]. Further, the GI50 in data set [3] was 4.2 µM; in data set [4], more than 30 µM; in data set [13], 0.87 µM.
For the compound `CC/C(=C(\c1ccccc1)c1ccc(NC(=O)CCCSSCCCC(=O)O)cc1)c1ccccc1`, the GI50 in [3], in [4] and in [13] was more than 30 µM in each case.
Take `CC/C(=C(\c1ccccc1)c1ccc(NC(=O)CCCCCCCCC(=O)O)cc1)c1ccccc1`: in data set [1], the Drug uptake entry is given as “Active”. Besides, the GI50 in data set [3] was more than 30 µM; in [4], 25.6 µM; in data set [13] it was more than 30 µM.
